Experimental data published in ChEMBL document CHEMBL1142136, “Contribution of target gene mutations and efflux to decreased susceptibility of Salmonella enterica serovar typhimurium to fluoroquinolones and other antimicrobials” (2007).
≈ marks a conversion by molar mass, not a printed value.

What was measured:
Type in all cases: functional, Salmonella enterica subsp. enterica serovar Typhimurium
Salmonella typhimurium [1] = assay: Antimicrobial activity against Salmonella enterica serovar Typhimurium CHS38 acrAB::Kan with GyrA D87G mutation
Summary of the method: (§1)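 MICs measured by broth microdilution on the Sensititre automated system and interpreted by CLSI broth microdilution standards. Ciprofloxacin was also tested by agar dilution, widening the range to 0.0075–128 μg/ml. Quality control strains were E. coli ATCC 25922 and 35218, E. faecalis ATCC 29212, S. aureus ATCC 29213 and P. aeruginosa ATCC 27853.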

Salmonella typhimurium [2] = assay: Antimicrobial activity against Salmonella enterica serovar Typhimurium S21-3 tolC::Kan with GyrA S83F, ParC S80I mutation; summary of the method: as §1
Salmonella typhimurium [3] = assay: Antimicrobial activity against Salmonella enterica serovar Typhimurium S21-3 with GyrA S83F, ParC S80I mutation; summary of the method: as §1
Salmonella typhimurium [4] = assay: Antimicrobial activity against Salmonella enterica serovar Typhimurium CS3 with GyrA S83F, D87N, ParC S80I mutation; summary of the method: as §1
Salmonella typhimurium [5] = assay: Antimicrobial activity against Salmonella enterica serovar Typhimurium CHS18 gyrA+ with GyrA S38F mutation; summary of the method: as §1
Salmonella typhimurium [6] = assay: Antimicrobial activity against Salmonella enterica serovar Typhimurium CHS14 gyrA+ with GyrA D87G mutation; summary of the method: as §1
Salmonella typhimurium [7] = assay: Antimicrobial activity against Salmonella enterica serovar Typhimurium CHS18 acrAB::Kan with GyrA S38F mutation; summary of the method: as §1
Salmonella typhimurium [8] = assay: Antimicrobial activity against Salmonella enterica serovar Typhimurium S21-2 tolC::Kan with GyrA S83F, ParC S80I mutation; summary of the method: as §1
Salmonella typhimurium [9] = assay: Antimicrobial activity against Salmonella enterica serovar Typhimurium S21 tolC::Kan
Summary of the method: (§2)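 MICs by automated broth microdilution panels, interpreted to CLSI broth microdilution standards. Ciprofloxacin additionally tested by agar dilution across 0.0075 to 128 μg/ml. Quality control strains: E. coli ATCC 25922 and 35218, Enterococcus faecalis ATCC 29212, S. aureus ATCC 29213, P. aeruginosa ATCC 27853. Test strains are kanamycin-marked deletion mutants of ground-beef isolate S21.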

Salmonella typhimurium [10] = assay: Antimicrobial activity against Salmonella enterica serovar Typhimurium CS9 with GyrA S83F, D87N, ParC S80I mutation; summary of the method: as §1
Salmonella typhimurium [11] = assay: Antimicrobial activity against Salmonella enterica serovar Typhimurium S21-3 acrAB::Kan with GyrA S83F, ParC S80I mutation; summary of the method: as §1
Salmonella typhimurium [12] = assay: Antimicrobial activity against Salmonella enterica serovar Typhimurium CS1 tolC::Kan with GyrA S83F, D87N, ParC S80I mutation; summary of the method: as §1
Salmonella typhimurium [13] = assay: Antimicrobial activity against Salmonella enterica serovar Typhimurium S21-4 with GyrA S83F, ParC S80I mutation; summary of the method: as §1
Salmonella typhimurium [14] = assay: Antimicrobial activity against Salmonella enterica serovar Typhimurium GyrA S21-1 acrAB::Kan with GyrA S83F mutation; summary of the method: as §1
Salmonella typhimurium [15] = assay: Antimicrobial activity against Salmonella enterica serovar Typhimurium S21-3 gyrA+ with ParC S80I mutation; summary of the method: as §1
Salmonella typhimurium [16] = assay: Antimicrobial activity against Salmonella enterica serovar Typhimurium S21-4 acrAB::Kan with GyrA S83F, ParC S80I mutation; summary of the method: as §1
Salmonella typhimurium [17] = assay: Antimicrobial activity against Salmonella enterica serovar Typhimurium CS9 acrAB::Kan with GyrA S83F, D87N, ParC S80I mutation; summary of the method: as §1
Salmonella typhimurium [18] = assay: Antimicrobial activity against Salmonella enterica serovar Typhimurium CS1 with GyrA S83F, D87N, ParC S80I mutation; summary of the method: as §1
Salmonella typhimurium [19] = assay: Antimicrobial activity against Salmonella enterica serovar Typhimurium S21-2 acrAB::Kan with GyrA S83F, ParC S80I mutation; summary of the method: as §1
Salmonella typhimurium [20] = assay: Antimicrobial activity against Salmonella enterica serovar Typhimurium CHS38 with GyrA D87G mutation; summary of the method: as §1
Salmonella typhimurium [21] = assay: Antimicrobial activity against Salmonella enterica serovar Typhimurium S21-1 GyrA S83F mutant; summary of the method: as §1
Salmonella typhimurium [22] = assay: Antimicrobial activity against Salmonella enterica serovar Typhimurium S21-2 with GyrA S83F, ParC S80I mutation; summary of the method: as §1
Salmonella typhimurium [23] = assay: Antimicrobial activity against Salmonella enterica serovar Typhimurium S21 acrAB::Kan; summary of the method: as §2
Salmonella typhimurium [24] = assay: Antimicrobial activity against Salmonella enterica serovar Typhimurium CS3 acrAB::Kan with GyrA S83F, D87N, ParC S80I mutation; summary of the method: as §1
Salmonella typhimurium [25] = assay: Antimicrobial activity against Salmonella enterica serovar Typhimurium S21 gyrA+; summary of the method: as §1
Salmonella typhimurium [26] = assay: Antimicrobial activity against Salmonella enterica serovar Typhimurium CS1 gyrA+ with GyrA S83F, D87N, ParC S80I mutation; summary of the method: as §1
Salmonella typhimurium [27] = assay: Antimicrobial activity against Salmonella enterica serovar Typhimurium CHS38 tolC::Kan with GyrA D87G mutation; summary of the method: as §1
Salmonella typhimurium [28] = assay: Antimicrobial activity against Salmonella enterica serovar Typhimurium CS3 tolC::Kan with GyrA S83F, D87N, parC S80I mutation; summary of the method: as §1
Salmonella typhimurium [29] = assay: Antimicrobial activity against Salmonella enterica serovar Typhimurium CS3 gyrA+ with GyrA S83F, D87N, ParC S80I mutation; summary of the method: as §1
Salmonella typhimurium [30] = assay: Antimicrobial activity against Salmonella enterica serovar Typhimurium CHS14 acrAB::Kan with GyrA D87G mutation; summary of the method: as §1
Salmonella typhimurium [31] = assay: Antimicrobial activity against Salmonella enterica serovar Typhimurium CHS18 with GyrA S38F mutation; summary of the method: as §1
Salmonella typhimurium [32] = assay: Antimicrobial activity against Salmonella enterica serovar Typhimurium CHS18 tolC::Kan with GyrA S38F mutation; summary of the method: as §1
Salmonella typhimurium [33] = assay: Antimicrobial activity against Salmonella enterica serovar Typhimurium CHS38 gyrA+ with GyrA D87G mutation; summary of the method: as §1
Salmonella typhimurium [34] = assay: Antimicrobial activity against Salmonella enterica serovar Typhimurium S21-1 tolC::Kan with GyrA S83F mutation; summary of the method: as §1
Salmonella typhimurium [35] = assay: Antimicrobial activity against Salmonella enterica serovar Typhimurium CS9 tolC::Kan with GyrA S83F, D87N, ParC S80I mutation; summary of the method: as §1
Salmonella typhimurium [36] = assay: Antimicrobial activity against Salmonella enterica serovar Typhimurium CS1 acrAB::Kan with GyrA S83F, D87N, ParC S80I mutation; summary of the method: as §1
Salmonella typhimurium [37] = assay: Antimicrobial activity against Salmonella enterica serovar Typhimurium CHS14 tolC::Kan with GyrA D87G mutant; summary of the method: as §1
Salmonella typhimurium [38] = assay: Antimicrobial activity against Salmonella enterica serovar Typhimurium CS9 gyrA+ with GyrA S83F, D87N, ParC S80I mutation; summary of the method: as §1
Salmonella typhimurium [39] = assay: Antimicrobial activity against Salmonella enterica serovar Typhimurium CHS14 with GyrA D87G mutation; summary of the method: as §1
Salmonella typhimurium [40] = assay: Antimicrobial activity against Salmonella enterica serovar Typhimurium S21-4 tolC::Kan with GyrA S83F, ParC S80I mutation; summary of the method: as §1
Salmonella typhimurium [41] = assay: Antimicrobial activity against Salmonella enterica serovar Typhimurium S21-2 gyrA+ with ParC S80I mutation; summary of the method: as §1
Salmonella typhimurium [42] = assay: Antimicrobial activity against Salmonella enterica serovar Typhimurium S21; summary of the method: as §1
Salmonella typhimurium [43] = assay: Antimicrobial activity against Salmonella enterica serovar Typhimurium S21-1 gyrA+; summary of the method: as §1
Salmonella typhimurium [44] = assay: Antimicrobial activity against Salmonella enterica serovar Typhimurium S21-4 gyrA+ with ParC S80I mutation; summary of the method: as §1

## COc1c(N2CCNC(C)C2)c(F)cc2c(=O)c(C(=O)O)cn(C3CC3)c12 (stereo not drawn) [GATIFLOXACIN]
Salmonella typhimurium [1]
  MIC: < 0.015 µg/mL
Salmonella typhimurium [2]
  MIC: 0.06 µg/mL (≈ 0.16 µM)
Salmonella typhimurium [3]
  MIC: 8 µg/mL (≈ 21.3 µM)
Salmonella typhimurium [4]
  MIC: 4 µg/mL (≈ 10.7 µM)
Salmonella typhimurium [5]
  MIC: 0.06 µg/mL (≈ 0.16 µM)
Salmonella typhimurium [6]
  MIC: 0.03 µg/mL (≈ 0.0799 µM)
Salmonella typhimurium [7]
  MIC: 0.12 µg/mL (≈ 0.32 µM)
Salmonella typhimurium [8]
  MIC: 0.06 µg/mL (≈ 0.16 µM)
Salmonella typhimurium [9]
  MIC: < 0.015 µg/mL
Salmonella typhimurium [10]
  MIC: 4 µg/mL (≈ 10.7 µM)
Salmonella typhimurium [11]
  MIC: 0.06 µg/mL (≈ 0.16 µM)
Salmonella typhimurium [12]
  MIC: 0.5 µg/mL (≈ 1.33 µM)
Salmonella typhimurium [13]
  MIC: 16 µg/mL (≈ 42.6 µM)
Salmonella typhimurium [14]
  MIC: 0.03 µg/mL (≈ 0.0799 µM)
Salmonella typhimurium [15]
  MIC: 1 µg/mL (≈ 2.66 µM)
Salmonella typhimurium [16]
  MIC: 0.06 µg/mL (≈ 0.16 µM)
Salmonella typhimurium [17]
  MIC: 0.5 µg/mL (≈ 1.33 µM)
Salmonella typhimurium [18]
  MIC: 4 µg/mL (≈ 10.7 µM)
Salmonella typhimurium [19]
  MIC: 0.06 µg/mL (≈ 0.16 µM)
Salmonella typhimurium [20]
  MIC: 0.12 µg/mL (≈ 0.32 µM)
Salmonella typhimurium [21]
  MIC: 0.5 µg/mL (≈ 1.33 µM)
Salmonella typhimurium [22]
  MIC: 1 µg/mL (≈ 2.66 µM)
Salmonella typhimurium [23]
  MIC: < 0.015 µg/mL
Salmonella typhimurium [24]
  MIC: 0.5 µg/mL (≈ 1.33 µM)
Salmonella typhimurium [25]
  MIC: 0.03 µg/mL (≈ 0.0799 µM)
Salmonella typhimurium [26]
  MIC: 0.06 µg/mL (≈ 0.16 µM)
Salmonella typhimurium [27]
  MIC: < 0.015 µg/mL
Salmonella typhimurium [28]
  MIC: 0.5 µg/mL (≈ 1.33 µM)
Salmonella typhimurium [29]
  MIC: 0.06 µg/mL (≈ 0.16 µM)
Salmonella typhimurium [30]
  MIC: < 0.015 µg/mL
Salmonella typhimurium [31]
  MIC: 0.25 µg/mL (≈ 0.666 µM)
Salmonella typhimurium [32]
  MIC: 0.03 µg/mL (≈ 0.0799 µM)
Salmonella typhimurium [33]
  MIC: < 0.015 µg/mL
Salmonella typhimurium [34]
  MIC: 0.03 µg/mL (≈ 0.0799 µM)
Salmonella typhimurium [35]
  MIC: 0.5 µg/mL (≈ 1.33 µM)
Salmonella typhimurium [36]
  MIC: 0.5 µg/mL (≈ 1.33 µM)
Salmonella typhimurium [37]
  MIC: < 0.015 µg/mL
Salmonella typhimurium [38]
  MIC: 0.06 µg/mL (≈ 0.16 µM)
Salmonella typhimurium [39]
  MIC: 0.25 µg/mL (≈ 0.666 µM)
Salmonella typhimurium [40]
  MIC: 0.06 µg/mL (≈ 0.16 µM)
Salmonella typhimurium [41]
  MIC: 0.25 µg/mL (≈ 0.666 µM)
Salmonella typhimurium [42]
  MIC: 0.03 µg/mL (≈ 0.0799 µM)
Salmonella typhimurium [43]
  MIC: 0.03 µg/mL (≈ 0.0799 µM)
Salmonella typhimurium [44]
  MIC: 2 µg/mL (≈ 5.33 µM)

## C[C@H]1COc2c(N3CCN(C)CC3)c(F)cc3c(=O)c(C(=O)O)cn1c23.C[C@H]1COc2c(N3CCN(C)CC3)c(F)cc3c(=O)c(C(=O)O)cn1c23.O [LEVOFLOXACIN]
Salmonella typhimurium [1]
  MIC: 0.03 µg/mL
Salmonella typhimurium [2]
  MIC: 0.12 µg/mL
Salmonella typhimurium [3]
  MIC: > 16 µg/mL
Salmonella typhimurium [4]
  MIC: 8 µg/mL
Salmonella typhimurium [5]
  MIC: 0.06 µg/mL
Salmonella typhimurium [6]
  MIC: 0.06 µg/mL
Salmonella typhimurium [7]
  MIC: 0.03 µg/mL
Salmonella typhimurium [8]
  MIC: 0.06 µg/mL
Salmonella typhimurium [9]
  MIC: < 0.015 µg/mL
Salmonella typhimurium [10]
  MIC: 8 µg/mL
Salmonella typhimurium [11]
  MIC: 0.12 µg/mL
Salmonella typhimurium [12]
  MIC: 1 µg/mL
Salmonella typhimurium [13]
  MIC: > 16 µg/mL
Salmonella typhimurium [14]
  MIC: 0.06 µg/mL
Salmonella typhimurium [15]
  MIC: 1 µg/mL
Salmonella typhimurium [16]
  MIC: 0.25 µg/mL
Salmonella typhimurium [17]
  MIC: 2 µg/mL
Salmonella typhimurium [18]
  MIC: 8 µg/mL
Salmonella typhimurium [19]
  MIC: 0.12 µg/mL
Salmonella typhimurium [20]
  MIC: 0.12 µg/mL
Salmonella typhimurium [21]
  MIC: 0.5 µg/mL
Salmonella typhimurium [22]
  MIC: 1 µg/mL
Salmonella typhimurium [23]
  MIC: < 0.015 µg/mL
Salmonella typhimurium [24]
  MIC: 2 µg/mL
Salmonella typhimurium [25]
  MIC: 0.03 µg/mL
Salmonella typhimurium [26]
  MIC: 0.06 µg/mL
Salmonella typhimurium [27]
  MIC: < 0.015 µg/mL
Salmonella typhimurium [28]
  MIC: 1 µg/mL
Salmonella typhimurium [29]
  MIC: 0.06 µg/mL
Salmonella typhimurium [30]
  MIC: 0.03 µg/mL
Salmonella typhimurium [31]
  MIC: 0.25 µg/mL
Salmonella typhimurium [32]
  MIC: 0.03 µg/mL
Salmonella typhimurium [33]
  MIC: < 0.015 µg/mL
Salmonella typhimurium [34]
  MIC: 0.06 µg/mL
Salmonella typhimurium [35]
  MIC: 1 µg/mL
Salmonella typhimurium [36]
  MIC: 2 µg/mL
Salmonella typhimurium [37]
  MIC: < 0.015 µg/mL
Salmonella typhimurium [38]
  MIC: 0.06 µg/mL
Salmonella typhimurium [39]
  MIC: 0.25 µg/mL
Salmonella typhimurium [40]
  MIC: 0.25 µg/mL
Salmonella typhimurium [41]
  MIC: 0.25 µg/mL
Salmonella typhimurium [42]
  MIC: 0.03 µg/mL
Salmonella typhimurium [43]
  MIC: 0.03 µg/mL
Salmonella typhimurium [44]
  MIC: 2 µg/mL
